Screening results (PubChem BioAssay)
Only some compounds are listed: those with a hit (about 1.9% of all), similar ones and a draw of the others.
CHRM5 PAM – potentiates acetylcholine response at human M5 receptor | P08912 | hit rate 0.3% among 360,000 | activation, % at 3 µM | AID 624038 | CHO-K1 hM5, Fluo-8 calcium, ACh EC20 PAM; 0% = ACh EC20, 100% = ACh EC100;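 active means activation above the run cutoff, the mean activation of all test compounds plus 3 SD, cut at about 18% in these data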
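system = human M5 receptor in CHO-K1 cells | compound = one concentration, 3 µM final (nominal) | schedule = Post-acetylcholine fluorescence recording 140 s | signal = Fluo-8 calcium dye fluorescence, kinetic read | benchmarks = low control EC20 acetylcholine (0%), high control EC100 acetylcholine (100%) | repeats = singlicate, one well per test compound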
CHRM4 antagonist – CHRM4 antagonism in calcium assay; CHO-hM4 cells, ACh EC80, Fluo-8 calcium fluorescence; inhibition, % at 3 µM; P08173; hit rate 0.73% among 360,000;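 active means inhibition above its plate's cutoff, the mean inhibition of sample wells plus 3 SD, cut at about 27% in these data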
Target sequence (P08173 whole entry, looked up): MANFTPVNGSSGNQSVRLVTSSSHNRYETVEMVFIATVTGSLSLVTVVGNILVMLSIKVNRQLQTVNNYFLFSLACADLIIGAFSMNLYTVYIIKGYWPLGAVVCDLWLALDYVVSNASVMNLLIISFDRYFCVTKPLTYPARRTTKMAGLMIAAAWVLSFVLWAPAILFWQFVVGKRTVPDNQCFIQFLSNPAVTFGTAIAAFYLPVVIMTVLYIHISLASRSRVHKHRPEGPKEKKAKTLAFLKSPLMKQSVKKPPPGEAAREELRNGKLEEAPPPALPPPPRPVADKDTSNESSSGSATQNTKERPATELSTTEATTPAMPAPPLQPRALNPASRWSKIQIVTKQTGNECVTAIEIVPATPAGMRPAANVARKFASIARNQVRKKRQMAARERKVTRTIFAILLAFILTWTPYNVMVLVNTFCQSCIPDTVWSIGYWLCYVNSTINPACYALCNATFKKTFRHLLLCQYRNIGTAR
M4 PAM – CHRM4 positive allosteric modulation. CHO-K1 hM4/Gqi5, Fluo-8 calcium fluorescence, ACh EC20; 0% = ACh EC20, 100% = maximal ACh. activation, % at 3 µM. hit rate 0.4% among 360,000;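 active means activation above its plate's cutoff, the mean activation of sample wells plus 3 SD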
M5 ag – agonists of human muscarinic M5 receptor (CHRM5); P08912; CHO-K1 hM5 cells, Fluo-8 calcium fluorescence; 0% DMSO wells, 100% maximal acetylcholine response; activation, % at 3 µM; hit rate 0.19% among 360,000; AID 624037;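 active means activation above the run's mean over test compounds plus 3 SD, cut at about 23% in these data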;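 further: signal is peak over basal fluorescence ratio across the kinetic read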
CHRM5 antagonist – CHRM5 antagonism in calcium assay. inhibition, % at 3 µM. hit rate 0.59% among 360,000. CHO-hM5 cells, Fluo-8 calcium fluorescence, ACh EC80;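 active means inhibition above a per-plate cutoff, the mean of that plate's test compounds plus 3 SD, cut at about 27% in these data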
M4 ag – agonists of human muscarinic M4 receptor (CHRM4); AID 624127; activation, % at 3 µM; P08173; CHO-K1 hM4/Gqi5, Fluo-8 calcium fluorescence; vehicle 0%, full acetylcholine response 100%; hit rate 0.14% among 360,000;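 active means activation above the run mean over all test wells plus 3 SD, cut at about 32% in these data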;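 further: peak over basal fluorescence ratio per well then scaled between controls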
Of the large screens only hits and unclear results are named; the others gave an inactive call.

COc1cc(NC(=O)COc2ccc(-n3ccnc3)cc2)cc(OC)c1	none
CCS(=O)(=O)c1nc(S(=O)(=O)c2ccc(Cl)cc2)c(N2CCC(O)CC2)s1	none
C[N+](C)(C)CC/C=C1/c2ccccc2CSc2ccccc21	CHRM4 antagonist 96.2, CHRM5 antagonist 98.7
O=C(Nc1ccc(Nc2ccccc2)cc1)c1ccc(Br)cc1	none
CCc1nnc(NC(=O)c2ccc(S(=O)(=O)N(C)Cc3ccccc3)cc2)o1	M4 PAM 16.5
CN1C(=O)c2ccccc2Sc2ccc(NC(=O)NC3CC3)cc21	CHRM5 PAM 38
COc1ccc(Cl)cc1Cn1c(C)c(C(=O)NCc2ccc(C#N)cc2)sc1=O	none
CC1CCN(CCCCOc2cccc(Br)c2)CC1	CHRM4 antagonist 68
O=C1CCCCC(=O)N(c2ccccc2)c2ccccc21	CHRM5 PAM 18.2
Cc1cc(C(=O)N2CCN(c3ccc([N+](=O)[O-])cc3)CC2)co1	CHRM4 antagonist 32.9, M4 PAM 41.0
Cc1ccnc(NC(=O)CN2C(=O)NC(C)(c3ccc4ccccc4c3)C2=O)c1 (stereo unspecified)	none
COc1ccc(Br)cc1/C=N/NC(=O)c1ccc2nc[nH]c2c1	none
CC1(C)O[C@@H]2C[C@H]3[C@@H]4C[C@H](F)C5=CC(=O)C=C[C@]5(C)[C@@]4(F)[C@@H](O)C[C@]3(C)[C@]2(C(=O)CO)O1	none
CCN(CC)CCN(C(=O)c1ccc2ccccc2c1)c1nc2ccc(F)cc2s1	M4 PAM 18
Cc1cc(N2C(=O)C(=O)/C(=C(/O)c3ccc(F)cc3)C2c2ccc(F)cc2)no1 (stereo unspecified)	CHRM5 PAM 21
CN1C[C@@H]2C(c3ccccc3)C3(c4ccccc4)CC2(C3)[C@H]1c1ccccc1 (stereo partly specified)	CHRM4 antagonist 45.3
CCN(CC)CCNC1=NCCn2c1cc1cc(OC)ccc12	CHRM5 PAM 20.2
COCCN(CCOC)Cc1cc(=O)oc2cc(C)c(C)cc12	none
Cc1ccc(S(=O)(=O)Nc2ccc(Cl)cc2O)cc1	none
COc1ccccc1N(CC(=O)NC1CCCC1)C(=O)CCC(=O)Nc1ccccn1	none
COC(=O)c1ccc(CN2CCN(C3CCCC3)C(CCO)C2)cc1 (stereo unspecified)	CHRM4 antagonist 76.7
CCn1c(=Nc2ccc(N3CCOCC3)cc2)ccc2ccccc21	CHRM5 antagonist 67.0
O=C(Nc1ccccc1)OCc1cncs1	CHRM5 PAM 18
C[C@H]1c2cccc(O)c2C(O)=C2C(=O)[C@]3(O)C(O)=C(C(N)=O)C(=O)[C@@H](N(C)C)[C@@H]3[C@@H](O)[C@@H]21	M5 ag 27.4
O=C(/C=C/c1ccccc1)NC(NC(=S)Nc1ccc(Cl)cc1Cl)C(Cl)(Cl)Cl (stereo unspecified)	CHRM5 antagonist 34.3
CN(C)C=Nc1c(Br)cc(Br)c2nonc12	M5 ag 24
Brc1ccc(CN2CCCCCC2)cc1	none
O=S(=O)(NC1CC1)c1ccc(Br)cc1N1CCC[C@H]1CO	none
Cc1ccc(N2CCN(C(=O)C(=O)c3cccc(Br)c3)CC2)cc1	none
CCOC(=O)C1=C[C@@H](C2CCCC2)N(S(=O)(=O)c2ccc([N+](=O)[O-])cc2)[C@H]1c1ccccc1	CHRM4 antagonist 39
O=C1CN(C(=O)c2cccc(F)c2)C(c2ccc(F)cc2)c2cc(F)ccc2N1 (stereo unspecified)	CHRM4 antagonist 52
Cc1ccc(C)c(NC(=O)CN(C)C(=O)CN2C(=O)C3CCCCC3C2=O)c1 (stereo unspecified)	none
O=C1/C(=C/c2ccc(F)c(F)c2)CSc2sccc21	M4 PAM 37
COCCn1cnc2c1c(=O)n(CC(=O)Nc1cc(C)on1)c(=O)n2Cc1ccccc1	M4 PAM 24
Cc1ccc(SCC(=O)Nc2ccc(S(=O)(=O)Nc3ncccn3)cc2)cc1	none
CCC(C)C(CO)NCCCn1cnc2c(OCc3ccccc3)ncnc21 (stereo unspecified)	none
COc1ccc2cc(OCC(=O)NNC(=O)Nc3ccc(C(C)=O)cc3)ccc2c1	none
CCn1nccc1NC(=O)c1ccc2sc([C@@H]3O[C@H](CO)[C@H](O)[C@H](O)[C@H]3O)nc2c1	none
C=CCC(NC(=O)N(C)C)(C(C)=O)C(=O)OC (stereo unspecified)	none
